# Laboratory results published in ChEMBL document CHEMBL5329156, “Discovery and development of novel substituted monohydrazides as potent antifungal agents” (RSC Med Chem, 2023).
# Activity calls are given as the source filed them. No cut-off for these calls is given here.
# Columns and labels:
# [Candida] auris [1] = Antifungal activity against Candida auris AR Bank # 0384 assessed as fungal growth inhibition by double dilution method; format: functional; settings: Candidozyma auris
# In short: (§1)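 Broth microdilution after CLSI M27-A3/M38-A2 with minor changes. Single colony grown overnight in YPD at 35 °C, 200 rpm. Compound final range 0.06-31.3 µg/mL; incubated 48 h at 35 °C.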
# [Candida] auris [2] = Antifungal activity against Candida auris AR Bank # 387 assessed as fungal growth inhibition by double dilution method; format: functional; settings: Candidozyma auris; in short: as §1
# [Candida] auris [3] = Antifungal activity against Candida auris AR Bank # 383 assessed as fungal growth inhibition by double dilution method; format: functional; settings: Candidozyma auris; in short: as §1
# Candida albicans [4] = experiment: Antibiofilm activity against Candida albicans ATCC 10231 assessed as reduction in biofilm production at 1.96 to 3.9 microg/ml by biofilm formation assay; format: functional, organism-based; settings: dose 1.96-3.9 µg/ml
# [Candida] haemuloni [5] = Antifungal activity against Candida haemulonii AR Bank # 395 assessed as fungal growth inhibition by double dilution method; format: functional; settings: Candidozyma haemuli; in short: as §1
# Candida albicans [6] = experiment: Antifungal activity against Candida albicans ATCC 64124 assessed as fungal growth inhibition by double dilution method; format: functional
# In short: (§2)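 Broth microdilution after CLSI M27-A3/M38-A2 with minor modifications. A single colony was grown overnight in YPD at 35 °C with shaking at 200 rpm. Cells were mixed 1:1 with compound (final 0.06-31.3 µg/mL, from DMSO stocks) and incubated 48 h at 35 °C.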
# Candida albicans [7] = experiment: Antifungal activity against itraconazole/fluconazole resistant Candida albicans ATCC MYA-1003 assessed as fungal growth inhibition by double dilution method; format: functional; in short: as §2
# Candida duobushaemulonii [8] = experiment: Antifungal activity against Candida duobushaemulonii AR Bank # 391 assessed as fungal growth inhibition by double dilution method; format: functional; settings: Candidozyma duobushaemuli; in short: as §1
# [Candida] haemuloni [9] = Antifungal activity against Candida haemulonii AR Bank # 393 assessed as fungal growth inhibition by double dilution method; format: functional; settings: Candidozyma haemuli; in short: as §1
# Nakaseomyces glabratus [10] = experiment: Antifungal activity against Candida glabrata ATCC 22019 assessed as fungal growth inhibition by double dilution method; format: functional; in short: as §1
# [Candida] auris [11] = Antifungal activity against Candida auris AR Bank # 390 assessed as fungal growth inhibition by double dilution method; format: functional; settings: Candidozyma auris; in short: as §1
# Kodamaea ohmeri = experiment: Antifungal activity against Kodamaea ohmeri AR Bank # 396 assessed as fungal growth inhibition by double dilution method; format: functional; in short: as §1
# [Candida] auris [12] = Antifungal activity against Candida auris AR Bank # 386 assessed as fungal growth inhibition by double dilution method; format: functional; settings: Candidozyma auris; in short: as §1
# Aspergillus terreus = experiment: Antifungal activity against Aspergillus terreus ATCC MYA-3633 assessed as fungal growth inhibition by double dilution method; format: functional
# [Candida] auris [13] = Antifungal activity against Candida auris AR Bank # 0390 assessed as fungal growth inhibition by double dilution method; format: functional; settings: Candidozyma auris; in short: as §1
# Cryptococcus neoformans = experiment: Antifungal activity against Cryptococcus neoformans ATCC MYA-895 assessed as fungal growth inhibition by double dilution method; format: functional; in short: as §1
# [Candida] auris [14] = Antifungal activity against Candida auris AR Bank # 385 assessed as fungal growth inhibition by double dilution method; format: functional; settings: Candidozyma auris; in short: as §1
# Clavispora lusitaniae = experiment: Antifungal activity against Clavispora lusitaniae AR Bank # 398 assessed as fungal growth inhibition by double dilution method; format: functional; in short: as §1
# Candida albicans [15] = experiment: Antifungal activity against Candida albicans ATCC 10231 assessed as fungal growth inhibition by double dilution method; format: functional; in short: as §1
# Saccharomyces cerevisiae [16] = experiment: Antifungal activity against Saccharomyces cerevisiae AR Bank # 400 assessed as fungal growth inhibition by double dilution method; format: functional; in short: as §1
# Candida albicans [17] = experiment: Antifungal activity against itraconazole/fluconazole resistant Candida albicans ATCC MYA-1237 assessed as fungal growth inhibition by double dilution method; format: functional; in short: as §2
# Candida albicans [18] = experiment: Antifungal activity against itraconazole/fluconazole resistant Candida albicans ATCC 90819 assessed as fungal growth inhibition by double dilution method; format: functional; in short: as §2
# Candida albicans [19] = experiment: Antifungal activity against itraconazole/fluconazole susceptible Candida albicans ATCC MYA-2876 assessed as fungal growth inhibition by double dilution method; format: functional; in short: as §2
# Candida duobushaemulonii [20] = experiment: Antifungal activity against Candida duobushaemulonii AR Bank # 392 assessed as fungal growth inhibition by double dilution method; format: functional; settings: Candidozyma duobushaemuli; in short: as §1
# [Candida] auris [21] = Antifungal activity against Candida auris AR Bank # 384 assessed as fungal growth inhibition by double dilution method; format: functional; settings: Candidozyma auris; in short: as §1
# Nakaseomyces glabratus [22] = experiment: Antifungal activity against Candida glabrata ATCC 2001 assessed as fungal growth inhibition by double dilution method; format: functional; in short: as §1
# Aspergillus nidulans = experiment: Antifungal activity against Aspergillus nidulans ATCC 38163 assessed as fungal growth inhibition by double dilution method; format: functional
# [Candida] auris [23] = Antifungal activity against Candida auris AR Bank # 382 assessed as fungal growth inhibition by double dilution method; format: functional; settings: Candidozyma auris; in short: as §1
# Pichia kudriavzevii [24] = experiment: Antifungal activity against Pichia kudriavzevii AR Bank # 397 assessed as fungal growth inhibition by double dilution method; format: functional; in short: as §1
# Aspergillus fumigatus [25] = experiment: Antifungal activity against Aspergillus fumigatus NRRL 5109 assessed as fungal growth inhibition by double dilution method; format: functional
# [Candida] auris [26] = Antifungal activity against Candida auris AR Bank # 381 assessed as fungal growth inhibition by double dilution method; format: functional; settings: Candidozyma auris; in short: as §1
# [Candida] auris [27] = Antifungal activity against Candida auris AR Bank # 388 assessed as fungal growth inhibition by double dilution method; format: functional; settings: Candidozyma auris; in short: as §1
# Candida duobushaemulonii [28] = experiment: Antifungal activity against Candida duobushaemulonii AR Bank # 394 assessed as fungal growth inhibition by double dilution method; format: functional; settings: Candidozyma duobushaemuli; in short: as §1
# Pichia kudriavzevii [29] = experiment: Antifungal activity against Pichia kudriavzevii ATCC 6258 assessed as fungal growth inhibition by double dilution method; format: functional; in short: as §1
# Aspergillus flavus = experiment: Antifungal activity against Aspergillus flavus ATCC MYA-3631 assessed as fungal growth inhibition by double dilution method; format: functional
# Aspergillus fumigatus [30] = experiment: Antifungal activity against Aspergillus fumigatus NRRL 6113 assessed as fungal growth inhibition by double dilution method; format: functional
# Candida albicans [31] = experiment: Antifungal activity against itraconazole/fluconazole susceptible Candida albicans ATCC MYA-2310 assessed as fungal growth inhibition by double dilution method; format: functional; in short: as §2
# [Candida] auris [32] = Antifungal activity against Candida auris AR Bank # 389 assessed as fungal growth inhibition by double dilution method; format: functional; settings: Candidozyma auris; in short: as §1
# Saccharomyces cerevisiae [33] = experiment: Antifungal activity against Saccharomyces cerevisiae AR Bank # 399 assessed as fungal growth inhibition by double dilution method; format: functional; in short: as §1
# Aspergillus fumigatus [34] = experiment: Antifungal activity against Aspergillus fumigatus NRRL 163 assessed as fungal growth inhibition by double dilution method; format: functional
compound,measurement,setting,value
COc1cccc(NNC(=O)c2ccccn2)c1,MIC,[Candida] auris [1],0.98 µg/mL
same,MIC,[Candida] auris [2],0.49 µg/mL
same,MIC,[Candida] auris [3],0.98 µg/mL
same,Activity,Candida albicans [4],Active
same,MIC,[Candida] haemuloni [5],0.49 µg/mL
same,MIC,Candida albicans [6],0.98 µg/mL
same,MIC,Candida albicans [7],0.98 µg/mL
same,MIC,Candida duobushaemulonii [8],1.95 µg/mL
same,MIC,[Candida] haemuloni [9],0.49 µg/mL
same,MIC,Nakaseomyces glabratus [10],3.9 µg/mL
same,MIC,[Candida] auris [11],0.98 µg/mL
same,MIC,Kodamaea ohmeri,0.49 µg/mL
same,MIC,[Candida] auris [12],0.49 µg/mL
same,MIC,Aspergillus terreus,3.9 µg/mL
same,MIC,[Candida] auris [13],0.98 µg/mL
same,MIC,Cryptococcus neoformans,0.24 µg/mL
same,MIC,[Candida] auris [14],3.9 µg/mL
same,MIC,Clavispora lusitaniae,1.95 µg/mL
same,MIC,Candida albicans [15],0.24 µg/mL
same,MIC,Saccharomyces cerevisiae [16],7.8 µg/mL
same,MIC,Candida albicans [17],1.95 µg/mL
same,MIC,Candida albicans [18],1.95 µg/mL
same,MIC,Candida albicans [19],0.98 µg/mL
same,MIC,Candida duobushaemulonii [20],1.95 µg/mL
same,MIC,[Candida] auris [21],0.98 µg/mL
same,MIC,Nakaseomyces glabratus [22],15.6 µg/mL
same,MIC,Aspergillus nidulans,1.95 µg/mL
same,MIC,[Candida] auris [23],0.98 µg/mL
same,MIC,Pichia kudriavzevii [24],0.49 µg/mL
same,MIC,Aspergillus fumigatus [25],3.9 µg/mL
same,MIC,[Candida] auris [26],3.9 µg/mL
same,MIC,[Candida] auris [27],3.9 µg/mL
same,MIC,Candida duobushaemulonii [28],0.98 µg/mL
same,MIC,Pichia kudriavzevii [29],0.49 µg/mL
same,MIC,Aspergillus flavus,> 31.3 µg/mL
same,MIC,Aspergillus fumigatus [30],> 31.3 µg/mL
same,MIC,Candida albicans [31],1.95 µg/mL
same,MIC,[Candida] auris [32],0.49 µg/mL
same,MIC,Saccharomyces cerevisiae [33],7.8 µg/mL
same,MIC,Aspergillus fumigatus [34],7.8 µg/mL
